In one series the test system is P. falciparum 3D7. Briefly: microbe, parasite or virus in culture. In kind it is cell-based. Particulars: Plasmodium falciparum, 3D7, read-out: P. falciparum IC50 3D7.
A further series concerns P. falciparum Dd2. Briefly: P. falciparum growth inhibition assay, [3H] hypoxanthine incorporation, Dd2 line. In kind it is cell-based. The note with it: Plasmodium falciparum, DD2, read-out: P. falciparum IC50 Dd2.
For series [1], the system named is asexual-stage P. falciparum. Briefly: P. falciparum asexual-stage growth inhibition, line not specified or both lines. The note with it: for IC50 / IC90: Plasmodium falciparum; for IC50: 3D7|DD2, read-out: IC50 against 3D7 and Dd2 P. falciparum lines; for IC90: in Homo sapiens, read-out: P. falciparum IC90; for P. falciparum SI (Selectivity Index): mammalian cell IC50/P. falciparum IC50, larger values indicate greater parasite selectivity. The format is cell-based, Plasmodium falciparum.

The subject of series [2] is T. b. brucei 427 bloodstream trypanosomes. Nature of the series: T. b. brucei growth inhibition assay. The format is cell-based, Trypanosoma brucei brucei. The note with it: for IC50: read-out: T. b. brucei IC50; for IC90: in Homo sapiens, read-out: T. b. brucei IC90; for T. b. brucei SI (Selectivity Index): mammalian cell IC50/T. brucei IC50.
Series [3] relates to Neonatal foreskin fibroblast (NFF) cells. Briefly: NFF cytotoxicity assay. The format is cell-based. The note with it: Homo sapiens, 72 h, read-out: Mammalian cell IC50 NFF.
The test system of another series is HEK293 cells. Briefly: HEK293 cytotoxicity assay. The format is cell-based. The note with it: read-out: Mammalian cell IC50 HEK 293.
Series [4] relates to tetra-acetylated histone H4 in P. falciparum 3D7 trophozoites. Nature of the series: Protein hyperacetylation assay, Western blot, anti-tetra-acetyl histone H4. Particulars: 3× IC50, 3 h; for Hyperacetylation, anti-(tetra) acetyl H4 antibody (words): vs vehicle control. In kind it is cell-based, Plasmodium falciparum. The method, boiled down: (§1)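 Synchronous trophozoite-stage 3D7-infected erythrocytes (3–5% parasitemia, 5% haematocrit) were exposed for 3 h, with controls of 0.05% DMSO vehicle, chloroquine and a reference HDAC inhibitor. Lysis used 0.15% saponin, then PBS washes, SDS-PAGE and PVDF blotting. Rabbit primaries ran overnight at 4 °C: tetra-acetyl H4 1:2000, H3K9 1:1000, H3 N-terminus 1:500. Membranes were stripped at pH 2 and reprobed with anti-RAP2. Densitometry was RAP2-normalised and expressed as fold change vs vehicle (=1).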
(In general: Immunoblotting shows a protein as a band on a membrane.)

The next series has as its target T1, recombinant PfHDAC1 (Plasmodium falciparum, UniProt Q7K6A1).
T1 sequence (Q7K6A1 1-449): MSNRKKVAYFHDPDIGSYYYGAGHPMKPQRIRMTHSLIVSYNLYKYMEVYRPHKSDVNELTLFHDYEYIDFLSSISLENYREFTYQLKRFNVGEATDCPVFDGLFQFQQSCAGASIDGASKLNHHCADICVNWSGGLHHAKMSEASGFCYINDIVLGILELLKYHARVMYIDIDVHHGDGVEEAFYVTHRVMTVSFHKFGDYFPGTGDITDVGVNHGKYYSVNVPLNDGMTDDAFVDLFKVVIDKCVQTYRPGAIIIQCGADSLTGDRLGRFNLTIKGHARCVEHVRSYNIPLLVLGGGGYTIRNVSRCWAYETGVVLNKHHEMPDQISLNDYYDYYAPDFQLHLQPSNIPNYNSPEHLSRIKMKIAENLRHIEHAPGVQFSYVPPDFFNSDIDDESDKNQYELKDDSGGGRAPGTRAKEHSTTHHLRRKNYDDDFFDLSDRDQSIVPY
Nature of the series: Deacetylase activity assay, recombinant PfHDAC1. The format is biochemical. The note with it: mean (±SD) of two independent assays; for inhibition at 1 µM: read-out: PfHDAC1 % inhibition at 1 μM, 1 μM. Put shortly:
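Recombinant PfHDAC1 (32 ng/ml) was incubated with test compound or control at 1 μM, or with vehicle (0.5% DMSO). Ac-RGK(Ac)-AMC fluorogenic substrate was added for 1 h at 37 °C, then activator solution for 10 min at room temperature. Fluorescence (ex 350–380/em 440–460 nm) was read within 60 min. Percent inhibition was calculated versus DMSO controls from two independent assays, each in duplicate.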

In another series the test system is T. b. brucei. The note with it: read-out: T. b. brucei growth IC50; ref Carrillo et al., 2015; cited from earlier work.
Series [5] concerns acetyl histone H3 lysine 9 in P. falciparum 3D7 trophozoites. Nature of the series: Protein hyperacetylation assay, Western blot, anti-acetyl histone H3 lysine 9. The note with it: 3× IC50, 3 h. The format is cell-based, Plasmodium falciparum. The method, boiled down: as §1
Series [6] has as its system acetyl histone H3 N-terminus in P. falciparum 3D7 trophozoites. Briefly: Protein hyperacetylation assay, Western blot, anti-acetyl histone H3 N-terminus. In kind it is cell-based, Plasmodium falciparum. The note with it: 3× IC50, 3 h. Put shortly: as §1
Another series deals with P. falciparum. The note with it: read-out: P. falciparum in vitro growth IC50; ref Patel et al., 2009; cited from earlier work.
Series [7] has as its system sexual stage P. falciparum gametocytes. The note with it: ref Sun et al., 2014, cited from earlier work; for IC50: read-out: Sexual stage P. falciparum gametocytes IC50.
Series [8] in a line: HEK293 cytotoxicity assay. The format is cell-based. The note with it: human, HEK293 cells.
The next series concerns early stage gametocytes. The note with it: read-out: Early stage gametocytes IC50; ref Trenholme et al., 2014; cited from earlier work.
In another series the test system is late stage gametocytes. Particulars: read-out: Late stage gametocytes IC50; ref Trenholme et al., 2014; cited from earlier work.

Where “and” joins values, the source holds several entries; their conditions need not be identical. Identical values can stand only once. Like-named read-outs stand apart in the source and are kept apart here.

On to `O=C(/C=C/c1cccc(S(=O)(=O)Nc2ccccc2)c1)NO` [Belinostat, belinostat], for which the IC50 with P. falciparum 3D7 is 60 nM; in the series on P. falciparum Dd2, 130 nM; in series [1], less than 200 nM; in [2] (Trypanosoma brucei, 48 h), 2610 nM; in [3], 2370 nM; in the series on HEK293 cells (Homo sapiens, HEK293, 48 h), 1420 nM. Besides, in the series on T. b. brucei, the IC50 is 2200 nM. Also, the IC90 in series [1] came to 120 nM; in series [2] (Trypanosoma brucei), 3640 nM. In addition, in [1], the “P. falciparum SI (Selectivity Index)” value is listed as 11–40. In series [2], the “Times less active against T.b. brucei than P. falciparum” value is given as roughly 100 times. In addition, in series [2], the “T. b. brucei SI (Selectivity Index)” value is recorded as less than 1. For the same molecule, the “Fold increase in acetylation signal, anti-(tetra) acetyl H4 antibody” value in [4] (relative density vs DMSO control, normalised to RAP2) was greater than 1.3 fold. For the same molecule, in [4], the “Hyperacetylation, anti-(tetra) acetyl H4 antibody (words)” value (“Hyperacetylation … (words)” below) is “caused hyperacetylation”. Besides, the inhibition at 1 µM at recombinant PfHDAC1 amounted to 78.5 ± 4.7%.
For the molecule `CCN(CC)CCCC(C)Nc1ccnc2cc(Cl)ccc12` (stereo not drawn) [Chloroquine, chloroquine], the IC50 in the series on P. falciparum 3D7 was determined as 10 nM; in the series on P. falciparum Dd2, 80 nM; in series [2] (Trypanosoma brucei, 48 h) it was 9920 nM; in series [3], 48900 nM. Also, the “P. falciparum SI (Selectivity Index)” value in series [1] was 612–4893. In addition, in series [2], the “T. b. brucei SI (Selectivity Index)” value is 5. Besides, in series [4], the “Hyperacetylation … (words)” value is reported as “did not result in hyperacetylation”.
For the molecule `CC(=O)NCC(=O)O.CC(=O)NCC(=O)O.N=C(N)c1ccc(N=NNc2ccc(C(=N)N)cc2)cc1` [Diminazene aceturate, diminazene aceturate], in [2], the “T. b. brucei SI (Selectivity Index)” value was greater than 617. In addition, the IC50 in series [2] (427 bloodstream form, 48 h exposure) is 60 nM; in the series on HEK293 cells (48 h exposure, resazurin), greater than 37000 nM.
Regarding `Cc1[nH]c2ccccc2c1CCNCc1ccc(/C=C/C(=O)NO)cc1` [Panobinostat, panobinostat], the IC50 with P. falciparum 3D7 is 10 nM; with P. falciparum Dd2, 30 nM; in series [2] (Trypanosoma brucei, 48 h), 1690 nM; in series [3], 70 nM; in the series with P. falciparum, roughly 20 nM; with T. b. brucei it was 1600 nM. Moreover, the IC50 in [7] is 940 nM. Also, the figures for the IC90 in series [1] and in series [2] (Trypanosoma brucei) were 10 nM and 3280 nM, respectively. Also, the “Times less active against T.b. brucei than P. falciparum” value in series [2] was roughly 100 times. In addition, the “Hyperacetylation … (words)” value in series [4] was “did not increase acetylation”; in [4] (listed as panobinostat) it was “did not result in hyperacetylation”. Moreover, in series [5], the “Hyperacetylation, anti-histone H3 lysine 9 antibody” value is “cause hyperacetylation”. For the same molecule, the “Hyperacetylation, anti-histone H3 N-terminus antibody” value in series [6] is on record as “did not increase acetylation”. Also, the inhibition at 1 µM on recombinant PfHDAC1 was roughly 100%.
In the case of `N=C(N)c1ccc(OCCCCCOc2ccc(C(=N)N)cc2)cc1` [Pentamidine], the IC50 was 4 nM in series [2] (Trypanosoma brucei, 48 h) and greater than 690 nM in the series with HEK293 cells (Homo sapiens, HEK293, 48 h). Besides, the “T. b. brucei SI (Selectivity Index)” value in series [2] is greater than 173.
Molecule `COc1ccc(C[C@H](N)C(=O)N[C@H]2[C@@H](O)[C@H](n3cnc4c(N(C)C)ncnc43)O[C@@H]2CO)cc1` [Puromycin, puromycin] had a half-maximal inhibitory concentration (IC50) at 48 h in [8] of 797 nM.
Take `C/C=C1\NC(=O)[C@H]2CSSCC/C=C/[C@H](CC(=O)N[C@H](C(C)C)C(=O)N2)OC(=O)[C@H](C(C)C)NC1=O` [Romidepsin, romidepsin]: the IC50 is 90 nM in the series with P. falciparum 3D7; 130 nM with P. falciparum Dd2; less than 200 nM in series [1]; 35 nM in series [2] (Trypanosoma brucei, 48 h); 1 nM in series [3]; less than 5 nM in the series on HEK293 cells (Homo sapiens, HEK293, 48 h). In series [7], the IC50 is 640 nM. Further, the IC90 amounted to 180 nM in series [1] and 100 nM in [2] (Trypanosoma brucei). In addition, the “P. falciparum SI (Selectivity Index)” value in series [1] was less than 1. Besides, the “T. b. brucei SI (Selectivity Index)” value in series [2] is less than 1. Moreover, the “Hyperacetylation … (words)” value in series [4] is “caused hyperacetylation”. For the same molecule, the “Fold increase in hyperacetylation, anti-histone H3 lysine 9 antibody” value in series [5] (vs vehicle control) is on record as 5–6 fold. Besides, the inhibition at 1 µM on recombinant PfHDAC1 is 48.3 ± 39.3%. The “Selectivity for gametocytes compared to the mammalian cell line HepG2” value in series [7] is given as greater than 10 fold.
Take `CC(/C=C/C(=O)NO)=C\[C@@H](C)C(=O)c1ccc(N(C)C)cc1` [TSA, trichostatin A]: the “PfHDAC1 % inhibition at 1 μM” value at recombinant PfHDAC1 (1 μM) was ~100% and 98.9 ± 1.5%. The results for the concentration for half-maximal inhibition (IC50) in the series with early stage gametocytes and with late stage gametocytes were 90 nM and 70 nM, respectively.
As to `O=C(CCCCCCC(=O)Nc1ccccc1)NO` [Vorinostat, suberoylanilide hydroxamic acid], in [2], the “Times less active against T.b. brucei than P. falciparum” value is recorded as roughly 100 times. For the same molecule, the IC90 in series [2] (Trypanosoma brucei) was found to be 18700 nM. Further, the inhibition at 1 µM on recombinant PfHDAC1 is 59.8 ± 12.7%. Moreover, in the series on late stage gametocytes, the half-maximal inhibitory concentration (IC50) was 810 nM.

As a reminder, the IC50 is the concentration that inhibits the measured activity by half. A word on the IC90: it is the point of the concentration-response curve where the effect stands at 90%. One may read the inhibition as the percentage by which the read-out fell short of the control.
